Bioassay records as filed in PubChem BioAssay.
Only some compounds are listed: those with a hit (about 3.5% of all), similar ones and a draw of the others.
FXIa inh 1536 – human FXIa protease inhibitors, primary screen, biochemical, 1536-well. Coagulation factor XI (Homo sapiens), P03951. purified FXIa, Boc-Glu-Ala-Arg-AMC fluorogenic substrate. inhibition, % at 5 µM. 220,000 compounds, 0.14% hits;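 active means inhibition of at least 40%; inactive means inhibition below 40%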;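 further: fluorescence of freed AMC excited at 355 nm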
FXIIa inh – human FXIIa protease inhibitors, primary screen, biochemical, 1536-well; Coagulation factor XII (Homo sapiens), P00748; purified FXIIa, Boc-QGR-AMC fluorogenic substrate, 2 h; inhibition, % at 5 µM; 220,000 compounds, 0.3% hits; AID 800, 2007; in the data active means inhibition above about 40%
AHR activator – AHR activators, primary screen, cell-based, luminescence, luciferase reporter, human; Aryl hydrocarbon receptor (Homo sapiens), P35869; AHR-responsive luciferase reporter cells; activation, % at 5 µM; 320,000 compounds, 2.5% hits; in the data active means activation above about 47%
thrombin 1536 – human alpha-thrombin inhibitors, primary screen, counter-screen for coagulation protease inhibitor project, biochemical, 1536-well, fluorogenic AMC substrate; Boc-VPR-AMC fluorogenic substrate cleavage; inhibition, % at 5 µM; 220,000 compounds, 0.26% hits; AID 1046, 2008;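 active means inhibition at or above 40%; inactive means inhibition below 40%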
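System: Human alpha-thrombin protein | Medium: pH 7.5 Tris (50 mM) with NaCl 150 mM, Tween 20 0.05% | Times: Enzyme reaction carried out at room temperature | Detection: AMC fluorescence, 355/460 nm | Evaluation: Percent inhibition scaled between no-compound controls and no-enzyme blanks | Benchmarks: Enzyme without compound as high, wells lacking enzyme as low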
KLK5 inh – human KLK5 protease inhibitors, primary screen, biochemical, 1536-well; Kallikrein-5 (Homo sapiens), Q9Y337; recombinant hK5, fluorogenic AMC substrate cleavage; inhibition, % at 5 µM; 210,000 compounds, 0.59% hits;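 active means inhibition of 40% or more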
Target sequence (Q9Y337 67-293 limits assumed): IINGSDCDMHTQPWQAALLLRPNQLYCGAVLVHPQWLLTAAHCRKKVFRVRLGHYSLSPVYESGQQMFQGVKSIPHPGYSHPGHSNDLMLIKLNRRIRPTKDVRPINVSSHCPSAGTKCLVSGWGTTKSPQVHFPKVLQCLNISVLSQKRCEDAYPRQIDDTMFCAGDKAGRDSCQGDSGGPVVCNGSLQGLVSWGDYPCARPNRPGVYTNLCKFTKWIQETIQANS
STAT3 act-1 – IL-6 driven STAT3 reporter potentiators, primary screen, U3A cells, luciferase, luminescence, MLSCN library; IL-6 STAT3-luciferase reporter; 100% = signal with IL-6 EC80 alone; activation (% of control), % at 5.6 µM; 190,000 compounds, 0.91% hits; AID 871, 2007;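 active means activation above the screen-wide mean of compound activation plus 3 SD, cut at about 130% in these data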
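Test system: human U3A cells carrying STAT3-luciferase construct; control set: IL-6-only wells as 100% reference; timing: compound pre-incubation 1 h before IL-6, then 6 h stimulation at 37 °C; also added: IL-6 stimulus at 33 ng/mL final; evaluation: % activation versus median of IL-6-stimulated wells; detection: reporter luminescence signal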
STAT3 act-2 – STAT3 reporter potentiators, retest of hits, confirmation, U3A cells, luciferase, luminescence; shares compounds with STAT3 act-1; IL-6 potentiation; U3A cells lack STAT1; 100 means same as IL-6 alone; potentiation (% of control), % at 5.7 µM; 1,200 compounds, 64% hits; AID 1267, 2008;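 active means percent activation of the STAT3 luciferase reporter above a set limit taken from the earlier primary screen, cut at about 130% in these data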
NFkB act STAT3ct – NF-kB reporter activators in human cells, counter-screen for STAT3 activator project. 1,200 compounds, 11% hits. activation (% of control), % at 5.7 µM. shares compounds with STAT3 act-1. NF-kappaB reporter activation; in the data active means activation above about 120%;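 further: reporter induced by TNF-alpha stimulation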
STAT1 act STAT3c – STAT1 reporter activators, IFN-gamma induced, counter-screen for STAT3 activator project, cell-based, NIH 3T3, luciferase luminescence; AID 1318, 2008; activation (% of control), % at 5.7 µM; NIH 3T3 STAT1-luciferase reporter; 1,200 compounds, 13% hits; shares compounds with STAT3 act-1;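 active means activation above the solvent-only control well mean plus 3 SD, set per screening run, cut at about 120% in these data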
AHR act confirm – AHR activators, confirmation, cell-based, luminescence, luciferase reporter, human. shares compounds with AHR activator. human cells, AHR-responsive luciferase reporter. activation, % at 9 µM. 2,300 compounds, 87% hits. AID 2845, 2010; in the data active means activation above about 49%;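 further: HepG2 hepatoma cells carrying a DRE-driven firefly luciferase reporter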
PXR counter – human PXR activators, counter-screen for AHR activator project, cell-based, luciferase luminescence; cell-based PXR reporter; AID 434939, 2010; shares compounds with AHR activator; 2,300 compounds, 88% hits; activation, % at 11.6 µM; in the data active means activation above about 11%;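 further: human hepatoma DPX-2 cells expressing full-length human PXR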
Target sequence (O75469 whole entry, looked up): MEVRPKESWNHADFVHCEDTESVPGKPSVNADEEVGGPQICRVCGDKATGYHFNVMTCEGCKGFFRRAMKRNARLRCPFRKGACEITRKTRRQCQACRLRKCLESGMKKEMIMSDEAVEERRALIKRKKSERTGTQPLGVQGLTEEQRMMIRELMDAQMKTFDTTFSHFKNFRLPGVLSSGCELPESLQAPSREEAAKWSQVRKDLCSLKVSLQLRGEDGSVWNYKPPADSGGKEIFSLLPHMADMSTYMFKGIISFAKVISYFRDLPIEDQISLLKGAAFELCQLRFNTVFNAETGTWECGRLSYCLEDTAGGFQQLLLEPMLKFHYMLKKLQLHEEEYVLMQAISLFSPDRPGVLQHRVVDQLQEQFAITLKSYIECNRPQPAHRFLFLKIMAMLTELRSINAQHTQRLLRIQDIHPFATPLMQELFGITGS
Of the large screens only hits and unclear results are named; the others gave an inactive call (follow-up assays come after a bar, where shown).

Cc1ccc2ncccc2c1NC(=S)NC(=O)c1ccccc1	AHR activator 86.1, STAT3 act-1 136.6 | STAT3 act-2 146.4 | NFkB act STAT3ct inactive | STAT1 act STAT3c inactive | AHR act confirm 125.5 | PXR counter 37.0
CN1CCN(C(=O)c2ccc(OCCOc3ccccc3)cc2)CC1	none (no result: FXIa inh 1536, FXIIa inh, thrombin 1536, KLK5 inh, STAT3 act-1)
O=C(Nc1nc2c(s1)COc1ccccc1-2)c1cccs1	AHR activator 129.4, STAT3 act-1 138.8 | STAT3 act-2 inactive | NFkB act STAT3ct 153.8 | STAT1 act STAT3c 135.9 | AHR act confirm 129.0 | PXR counter 16.2
Cc1ccc(NC(=O)CN(C)C(=O)COC(=O)C2=COCCO2)cc1	none (no result: FXIa inh 1536, FXIIa inh, thrombin 1536, KLK5 inh, STAT3 act-1)
C=CCNc1sc(C(=O)c2ccccc2)c(N)c1-c1nc2ccccc2s1	AHR activator 131.9, STAT3 act-1 142.6 | STAT3 act-2 inactive | NFkB act STAT3ct inactive | STAT1 act STAT3c inactive | AHR act confirm 89.7 | PXR counter 43.5
Cc1ccc(C)c(NC(=S)c2nc3ccccc3s2)c1	AHR activator 82.9, STAT3 act-1 141.9 | STAT3 act-2 203.4 | NFkB act STAT3ct 126.6 | STAT1 act STAT3c 129.6 | AHR act confirm 134.8 | PXR counter 14.1
Cc1ccc(-c2cc(-c3cccs3)[nH]n2)c(O)c1	AHR activator 109.1, STAT3 act-1 164.5 | STAT3 act-2 140.5 | NFkB act STAT3ct 126.7 | STAT1 act STAT3c inactive | AHR act confirm 118.0
CC1(C)CC(=O)C(C=Nc2ccccc2C(=O)O)=C(O)C1	none
COC(=O)c1[nH]c2ccccc2c1NC(=O)Oc1ccccc1	AHR activator 95.4, STAT3 act-1 158.6 | STAT3 act-2 160.2 | NFkB act STAT3ct inactive | STAT1 act STAT3c inactive | AHR act confirm 48.2 | PXR counter 19.1
CC1CC(C)CN(C(=O)CSc2nc(N)cc(=O)[nH]2)C1 (stereo unspecified)	none
O=C(Nc1ccccn1)c1ccc2ccccc2n1	AHR activator 84.2, STAT3 act-1 146.7 | STAT3 act-2 180.1 | NFkB act STAT3ct 128.2 | STAT1 act STAT3c 164.3 | AHR act confirm 167.9 | PXR counter 24.0
O=C(/C(=C(\[O-])c1ccccc1)[n+]1ccc2ccccc2c1)c1ccc(Cl)cc1	AHR activator 103.0, STAT3 act-1 151.7 | STAT3 act-2 155.8 | NFkB act STAT3ct inactive | STAT1 act STAT3c inactive | AHR act confirm 91.7 | PXR counter 53.6
COc1cccc(-n2c(SCC(=O)Nc3cc(C)on3)nc3c([nH]c4ccccc43)c2=O)c1	AHR activator 102.8, STAT3 act-1 144.4 | STAT3 act-2 135.3 | NFkB act STAT3ct inactive | STAT1 act STAT3c inactive | AHR act confirm 103.4 | PXR counter 63.1
C=CCSc1nc2sc3c(c2c(=O)n1CC=C)CCc1ccccc1-3	none
Nc1c(Br)cc2oc(-c3ccccc3)nc2c1Br	AHR activator 84.4, STAT3 act-1 145.9 | STAT3 act-2 181.0 | NFkB act STAT3ct 123.2 | STAT1 act STAT3c 152.3 | AHR act confirm 133.7 | PXR counter 12.9
CCC(CO)NCc1ccc(OCC(O)c2ccccc2)c(OC)c1 (stereo unspecified)	none (no result: FXIa inh 1536, FXIIa inh, thrombin 1536, KLK5 inh, STAT3 act-1)
Cc1ccc2oc(-c3ccccc3)nc2c1	none
CCOc1ccc2[nH]c(C(=O)N/N=C/c3cc(OC)c(OC)c(OC)c3)cc2c1	none (no result: FXIa inh 1536, FXIIa inh, thrombin 1536, KLK5 inh, STAT3 act-1)
CCOc1cc(/C=C/c2ccc3cccc([N+](=O)[O-])c3n2)cc(Cl)c1O	none
CC(=O)Nc1cccc2c1C(=O)N(c1ccc(C)cc1)C2=O	AHR activator 99.2, STAT3 act-1 160.1 | STAT3 act-2 162.7 | NFkB act STAT3ct inactive | STAT1 act STAT3c 121.4 | AHR act confirm 98.7
Cc1nc2cc(-c3ccc(Cl)cc3)nn2c(NCCN(C)C)c1C	AHR activator 113.5, STAT3 act-1 150.7 | STAT3 act-2 183.2 | NFkB act STAT3ct inactive | STAT1 act STAT3c 120.5 | AHR act confirm 101.9 | PXR counter 14.5
O=c1cc(O)nc(SCc2ccccc2)n1-c1ccc(Cl)cc1	none (no result: FXIIa inh)
C[n+]1c2n(c3ccccc31)N=C(c1ccccc1)CS2	AHR activator 69.1, STAT3 act-1 139.9 | STAT3 act-2 149.2 | NFkB act STAT3ct inactive | STAT1 act STAT3c inactive | AHR act confirm 52.1 | PXR counter 32.1
Cc1c(Cl)cccc1NC(=S)N1CCCCCC1	none (no result: FXIa inh 1536, FXIIa inh, thrombin 1536, KLK5 inh, STAT3 act-1)
Cc1ccc(CNC(=O)CCn2cc(-c3ccc(C)cc3)nc2CCN)cc1	none (no result: FXIa inh 1536, FXIIa inh, thrombin 1536, KLK5 inh, STAT3 act-1)
O=C(NC(=S)Nc1ccccc1N1CCCC1)c1cccc(F)c1	AHR activator 80.1, STAT3 act-1 151.9 | STAT3 act-2 154.2 | NFkB act STAT3ct inactive | STAT1 act STAT3c inactive | AHR act confirm 90.6 | PXR counter 43.1
O=C(Nc1ccc(NC(=O)c2ccco2)cc1)c1ccco1	none (no result: FXIa inh 1536, FXIIa inh, thrombin 1536, KLK5 inh, STAT3 act-1)
CNC(=S)N/N=C1\C(=O)c2cccc3cccc1c23	AHR activator 89.8, STAT3 act-1 138.0 | STAT3 act-2 142.6 | NFkB act STAT3ct inactive | STAT1 act STAT3c inactive | AHR act confirm 114.0 | PXR counter 38.5
CN1CCN(CCCNC(=O)c2cc3c(-c4ccc(Cl)cc4)nn(C)c3s2)CC1	AHR activator 97.8, STAT3 act-1 173.4 | STAT3 act-2 149.4 | NFkB act STAT3ct inactive | STAT1 act STAT3c inactive | AHR act confirm 101.7
O=C(Nc1cccc(C(F)(F)F)c1)c1ccco1	none
O=C(CN1CCN(c2ccccc2O)CC1)Nc1ccnn1C1CCCC1	none (no result: FXIa inh 1536, FXIIa inh, thrombin 1536, KLK5 inh, STAT3 act-1)
COc1ccccc1OCc1nc(C#N)c(NCCCn2ccnc2)o1	none
